Source: ChEMBL document CHEMBL4265871, “Novel alkylated azoles as potent antifungals” (Eur J Med Chem, 2017)
Values after ≈ are worked out from the molar mass of the structure shown.

What was measured:
Aspergillus terreus = experiment: Antifungal activity against Aspergillus terreus ATCC MYA-3633 incubated for 48 hrs by CLSI M38-A2 protocol based method; assay type: functional; details: ATCC MYA-3633, 48 h, read-out: MIC100
[1] = Selectivity index, ratio of EC50 for toxicity in human BEAS2B cells to MIC50 for antifungal activity against ITC and FLC-susceptible Candida albicans ATCC MYA-2876; assay type: cell-based; details: BEAS-2B cells, read-out: Selectivity Index
Method in brief: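 Ratio of the compound's EC50 against BEAS-2B cells to its MIC against the named C. albicans strain. […] For C. albicans strains other than ATCC 10231, trailing growth meant MIC-2 was taken, meaning 50% growth inhibition.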

[2] = Selectivity index, ratio of EC50 for toxicity in human BEAS2B cells to MIC50 for antifungal activity against Candida glabrata ATCC 2001; assay type: cell-based; details: BEAS-2B cells, read-out: Selectivity Index
Method in brief: (§1)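 Selectivity index is the EC50 against the mammalian line (A549 or BEAS-2B) divided by the MIC against the given fungal strain.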

[3] = Selectivity index, ratio of EC50 for toxicity in human BEAS2B cells to MIC50 for antifungal activity against ITC and FLC-resistant Candida albicans ATCC MYA-1003; assay type: cell-based; details: BEAS-2B cells, read-out: Selectivity Index; method in brief: as §1
Candida albicans [4] = experiment: Antifungal activity against Candida albicans ATCC 64124 incubated for 48 hrs by modified CLSI M27-A3 protocol based method; assay type: functional; details: ATCC 64124, 48 h
[5] = Selectivity index, ratio of […] for toxicity in human A549 cells to MIC50 for antifungal activity against Aspergillus terreus ATCC MYA-3633; assay type: cell-based; details: read-out: Selectivity Index
Pichia kudriavzevii = experiment: Antifungal activity against Candida krusei ATCC 6258 incubated for 48 hrs by modified CLSI M27-A3 protocol based method; assay type: functional; details: ATCC 6258, 48 h, read-out: MIC100
Method in brief: (§2)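 For C. albicans ATCC 10231, C. krusei ATCC 6258 and C. parapsilosis ATCC 22019, MIC-0 was read, meaning complete growth inhibition. For azole controls, MIC-2 (50% growth inhibition) was reported instead. Caspofungin and voriconazole were tested here; other controls came from earlier work.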

[6] = Selectivity index, ratio of […] for toxicity in human A549 cells to MIC50 for antifungal activity against Aspergillus nidulans ATCC 38163; assay type: cell-based; details: read-out: Selectivity Index
Aspergillus nidulans = experiment: Antifungal activity against Aspergillus nidulans ATCC 38163 incubated for 48 hrs by CLSI M38-A2 protocol based method; assay type: functional; details: ATCC 38163, 48 h, read-out: MIC100
Nakaseomyces glabratus = experiment: Antifungal activity against Candida glabrata ATCC 2001 incubated for 48 hrs by modified CLSI M27-A3 protocol based method; assay type: functional; details: ATCC 2001, 48 h
Candida albicans [7] = experiment: Antifungal activity against ITC and FLC-resistant Candida albicans ATCC 1237 incubated for 48 hrs by modified CLSI M27-A3 protocol based method; assay type: functional; details: ATCC 1237, 48 h
Method in brief: (§3)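 Because these Candida strains show trailing growth, MIC-2 was read, meaning 50% growth inhibition. Caspofungin and voriconazole were tested here; other controls came from earlier work.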

[8] = Selectivity index, ratio of EC50 for toxicity in human A549 cells to MIC50 for antifungal activity against ITC and FLC-susceptible Candida albicans ATCC MYA-2310; assay type: cell-based; details: read-out: Selectivity Index; method in brief: as §1
[9] = Selectivity index, ratio of EC50 for toxicity in human A549 cells to MIC50 for antifungal activity against ITC and FLC-susceptible Candida albicans ATCC MYA-2876; assay type: cell-based; details: read-out: Selectivity Index; method in brief: as §1
[10] = Selectivity index, ratio of […] for toxicity in human BEAS2B cells to MIC50 for antifungal activity against Aspergillus nidulans ATCC 38163; assay type: cell-based; details: BEAS-2B cells, read-out: Selectivity Index
[11] = Selectivity index, ratio of EC50 for toxicity in human BEAS2B cells to MIC50 for antifungal activity against ITC and FLC-resistant Candida albicans ATCC 1237; assay type: cell-based; details: BEAS-2B cells, read-out: Selectivity Index; method in brief: as §1
Candida parapsilosis = experiment: Antifungal activity against Candida parapsilosis ATCC 22019 incubated for 48 hrs by modified CLSI M27-A3 protocol based method; assay type: functional; details: Lodderomyces parapsilosis, ATCC 22019, 48 h; read-out: MIC100; method in brief: as §2
[12] = Selectivity index, ratio of EC50 for toxicity in human BEAS2B cells to MIC50 for antifungal activity against Candida krusei ATCC 6258; details: BEAS-2B cells
[13] = Selectivity index, ratio of EC50 for toxicity in human A549 cells to MIC50 for antifungal activity against ITC and FLC-resistant Candida albicans ATCC MYA-1003; assay type: cell-based; details: read-out: Selectivity Index; method in brief: as §1
Aspergillus flavus = experiment: Antifungal activity against Aspergillus flavus ATCC MYA-3631 incubated for 48 hrs by CLSI M38-A2 protocol based method; assay type: functional; details: ATCC MYA-3631, 48 h, read-out: MIC100
[14] = Selectivity index, ratio of EC50 for toxicity in human A549 cells to MIC50 for antifungal activity against Candida glabrata ATCC 2001; assay type: cell-based; details: read-out: Selectivity Index; method in brief: as §1
Candida albicans [15] = experiment: Antifungal activity against ITC and FLC-resistant Candida albicans ATCC MYA-1003 incubated for 48 hrs by modified CLSI M27-A3 protocol based method; assay type: functional; details: ATCC MYA-1003, 48 h; method in brief: as §3
Candida albicans [16] = experiment: Antifungal activity against ITC and FLC-susceptible Candida albicans ATCC MYA-2876 incubated for 48 hrs by modified CLSI M27-A3 protocol based method; assay type: functional; details: ATCC MYA-2876, 48 h; method in brief: as §3
Candida albicans [17] = experiment: Antifungal activity against ITC and FLC-susceptible Candida albicans ATCC MYA-2310 incubated for 48 hrs by modified CLSI M27-A3 protocol based method; assay type: functional; details: ATCC MYA-2310, 48 h
[18] = Selectivity index, ratio of EC50 for toxicity in human A549 cells to MIC for antifungal activity against Candida parapsilosis ATCC 22019
Candida albicans [19] = experiment: Antifungal activity against Candida albicans ATCC 10231 incubated for 48 hrs by modified CLSI M27-A3 protocol based method; assay type: functional; details: ATCC 10231, 48 h, read-out: MIC100; method in brief: as §2
[20] = Selectivity index, ratio of EC50 for toxicity in human BEAS2B cells to MIC100 for antifungal activity against Candida albicans ATCC 10231; assay type: cell-based; details: BEAS-2B cells, read-out: Selectivity Index; method in brief: as §1
[21] = Selectivity index, ratio of EC50 for toxicity in human A549 cells to MIC50 for antifungal activity against ITC and FLC-resistant Candida albicans ATCC 1237; assay type: cell-based; details: read-out: Selectivity Index; method in brief: as §1

SMILES | MIC (Aspergillus terreus) [µM] | selectivity ratio [1] | selectivity ratio [2] | selectivity ratio [3] | MIC50 (Candida albicans [4]) [µM] | selectivity ratio [5] | MIC (Pichia kudriavzevii) [µM] | selectivity ratio [6] | MIC (Aspergillus nidulans) [µM] | MIC50 (Nakaseomyces glabratus) [µM] | MIC50 (Candida albicans [7]) [µM] | selectivity ratio [8] | selectivity ratio [9] | selectivity ratio [10] | selectivity ratio [11] | MIC (Candida parapsilosis) [µM] | selectivity ratio [12] | selectivity ratio [13] | MIC (Aspergillus flavus) [µM] | selectivity ratio [14] | also measured
CCCCCC(O)(Cn1cncn1)c1ccc(F)cc1 (stereo unspecified) | 113 (≈ 31.3 µg/mL) | 4 | 4 | 1 | > 113 | 1 | 3.5 (≈ 0.971 µg/mL) | 8 | 14.1 (≈ 3.91 µg/mL) | 28.1 (≈ 7.79 µg/mL) | 7 (≈ 1.94 µg/mL) | 8 | 4 | 8 | 17 | 1.7 (≈ 0.471 µg/mL) | 34 | 1 | > 113 | 4 | MIC50 (Candida albicans [15]): > 113 µM; MIC50 (Candida albicans [16]): 28.1 µM (≈ 7.79 µg/mL); MIC50 (Candida albicans [17]): 14.1 µM (≈ 3.91 µg/mL); selectivity ratio [18]: 65; MIC (Candida albicans [19]): 14.1 µM (≈ 3.91 µg/mL); selectivity ratio [20]: 8; selectivity ratio [21]: 16
CCCC(O)(Cn1cncn1)c1ccc(Cl)cc1Cl (stereo unspecified) | 13 (≈ 3.9 µg/mL) | 16 | 8 | 32 | 13 (≈ 3.9 µg/mL) | 8 | 0.2 (≈ 0.06 µg/mL) | 16 | 6.5 (≈ 1.95 µg/mL) | 13 (≈ 3.9 µg/mL) | 26 (≈ 7.8 µg/mL) | 8 | 16 | 16 | 4 | < 0.1 | 522 | 32 | 52 (≈ 15.6 µg/mL) | 8 | MIC50 (Candida albicans [15]): 3.2 µM (≈ 0.961 µg/mL); MIC50 (Candida albicans [16]): 6.5 µM (≈ 1.95 µg/mL); MIC50 (Candida albicans [17]): 13 µM (≈ 3.9 µg/mL); selectivity ratio [18]: 1040; MIC (Candida albicans [19]): 0.8 µM (≈ 0.24 µg/mL); selectivity ratio [20]: 130; selectivity ratio [21]: 4
CCCCCC(O)(Cn1cncn1)c1ccc(Cl)cc1 (stereo unspecified) | > 106 | 2 | 8 | 16 | 26.5 (≈ 7.79 µg/mL) | 1 | 0.41 (≈ 0.12 µg/mL) | 4 | 26.5 (≈ 7.79 µg/mL) | 13.3 (≈ 3.91 µg/mL) | 13.3 (≈ 3.91 µg/mL) | 2 | 2 | 4 | 8 | 0.2 (≈ 0.0588 µg/mL) | 261 | 16 | > 106 | 8 | MIC50 (Candida albicans [15]): 6.6 µM (≈ 1.94 µg/mL); MIC50 (Candida albicans [16]): 53.1 µM (≈ 15.6 µg/mL); MIC50 (Candida albicans [17]): 53.1 µM (≈ 15.6 µg/mL); selectivity ratio [18]: 522; MIC (Candida albicans [19]): 6.6 µM (≈ 1.94 µg/mL); selectivity ratio [20]: 16; selectivity ratio [21]: 8
